According to ChEMBL document CHEMBL1144398, “Structure-based design, parallel synthesis, structure-activity relationship, and molecular modeling studies of thiocarbamates, new potent non-nucleoside HIV-1 reverse transcriptase inhibitor isosteres of phenethylthiazolylthiourea derivatives” (J Med Chem, 2005):
pEC50, pIC50: −log10 of the molar value.

How the values were obtained:
C8166 = assay: Effective concentration required to reduce the amount of p24 antigen levels in wild type human immunodeficiency virus type 1 infected C8166 cultures; assay type: functional
Outline: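 C8166 cultures infected with wild-type HIV-1. p24 antigen in the cultures was measured after compound treatment, and EC90 is the concentration that reduces p24 by 90%. Trovirdine served as the reference.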

MT4 [1] = assay: Cytotoxic concentration required to reduce the viability of mock infected MT-4 cells determined by MTT method; assay type: functional; details: Homo sapiens
Outline: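 Viability of mock-infected MT-4 cells, assayed in parallel with the antiviral test, read by MTT. CC50 is the concentration that lowers viability by 50%. Values are means of three separate experiments, with variation among triplicates under 10%. The highest concentration tested was 100 µM.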

MT4 [2] = assay: Ratio of CC50 to that of EC50 determined in MT-4 cells; assay type: functional
Outline: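 Selectivity index, calculated as CC50/EC50. CC50 came from MTT viability of mock-infected MT-4 cells and EC50 from MTT-read protection of HIV-1-infected MT-4 cells from cytopathogenicity, with both run in parallel. Values are means of three experiments.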

MT4 [3] = assay: Effective concentration require to protect MT-4 cells from HIV-1 Y181C mutant induced cytopathogenicity was determined by MTT method; assay type: functional, cell-based, Homo sapiens
Outline: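 HIV-1 strains carrying the Y181C RT mutation in MT-4 cells. EC50 is the concentration giving 50% protection from virus-induced cytopathogenicity, read out by MTT. Trovirdine was run as the reference. Values are means of three separate experiments.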

MT4 [4] = assay: Effective concentration require to protect MT-4 cells from human immunodeficiency virus type 1 induced cytopathogenicity was determined by MTT method; assay type: functional, cell-based
Outline: (§1)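 MT-4 cells infected with HIV-1, with test compounds added. Protection from virus-induced cytopathogenicity was read by MTT. EC50 is the concentration giving 50% protection. Values are means of three separate experiments, with variation among triplicates under 10%. Trovirdine served as the reference.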

[5] = molecular target: T1, Human immunodeficiency virus type 1 reverse transcriptase (Human immunodeficiency virus 1, UniProt Q72547); assay: Inhibitory concentration against HIV-1 virion reverse transcriptase
[6] = molecular target: T1, Human immunodeficiency virus type 1 reverse transcriptase; assay: Inhibitory concentration against HIV-1 wild type reverse transcriptase (IIIB)
[7] = molecular target: T1, Human immunodeficiency virus type 1 reverse transcriptase; assay: Inhibitory concentration against HIV-1 mutant reverse transcriptase (K103R)
[8] = molecular target: Human immunodeficiency virus type 1 reverse transcriptase (Human immunodeficiency virus 1, UniProt Q72547, Y181C); assay: Inhibitory concentration against HIV-1 mutant reverse transcriptase (Y181C)
[9] = molecular target: Human immunodeficiency virus type 1 reverse transcriptase (Human immunodeficiency virus 1, UniProt Q72547, K103N/Y181C); assay: Inhibitory concentration against HIV-1 mutant reverse transcriptase (K103N+Y181C)
MT4 [10] = assay: Effective concentration require to inhibit human immunodeficiency virus type 1 induced cytopathogenicity in MT-4 cells determined by MTT method; assay type: functional, cell-based; outline: as §1

SMILES | EC90 (C8166) [nM] | CC50 (MT4 [1]) [µM] | SI (MT4 [2]) | pEC50 (MT4 [3]) | pEC50 (MT4 [4]) | pIC50 [5] | pIC50 [6] | pIC50 [7] | pIC50 [8] | pIC50 [9] | pEC50 (MT4 [10])
O=C1c2ccccc2C(=O)N1CCOC(=S)Nc1ccc(Cl)cc1 | 40 | > 100 | >2500 | 5.64 | 7.40 | – | – | – | – | – | –
O=C1c2ccccc2C(=O)N1CCOC(=S)Nc1ccc(Br)cc1 | 15 | > 100 | >3333 | 5.62 | 7.52 | – | – | – | – | – | –
CC(CO/C(S)=N\c1ccc(Cl)cc1)NC(=O)c1ccccc1C(=O)O (stereo not drawn) | – | > 100 | >20 | – | 5.30 | – | – | – | – | – | –
O=C1c2ccccc2C(=O)N1CCOC(=S)Nc1ccccc1 | – | > 100 | >83.3 | – | 5.92 | 6.22 | – | – | – | – | –
Cc1cccc2c1C(=O)N(CCO/C(S)=N/c1ccc(Cl)cc1)C2=O | – | > 100 | >2000 | – | 7.30 | – | – | – | – | – | –
CC(CN1C(=O)c2ccccc2C1=O)O/C(S)=N/c1ccc([N+](=O)[O-])cc1 (stereo not drawn) | – | > 100 | >11.6 | – | 5.07 | – | – | – | – | – | –
O=C1c2ccccc2C(=O)N1CCOC(=S)Nc1ccc(I)cc1 | 40 | > 100 | >5000 | – | 7.70 | – | 7.05 | 5.64 | < 4.70 | < 4.70 | –
Cc1ccc2c(c1)C(=O)N(CCO/C(S)=N/c1ccc([N+](=O)[O-])cc1)C2=O | – | 80 | >8000 | – | 8.00 | – | – | – | – | – | –
O=C1c2ccccc2C(=O)N1CCCOC(=S)Nc1ccc([N+](=O)[O-])cc1 | – | ≥ 100 | >=5.3 | – | 4.72 | – | – | – | – | – | –
CC(CN1C(=O)c2ccccc2C1=O)O/C(S)=N/c1ccc(C#N)cc1 (stereo not drawn) | – | > 100 | >2.7 | – | 4.44 | – | – | – | – | – | –
O=C1CCC(=O)N1CCOC(=S)Nc1ccc(Cl)cc1 | – | > 100 | >42 | – | 5.62 | – | – | – | – | – | –
O=C(O)c1ccccc1C(=O)NCCO/C(S)=N\c1ccc(I)cc1 | – | > 100 | >769 | – | 6.89 | – | 5.77 | < 4.70 | 5.32 | < 4.70 | –
O=C1c2ccccc2C(=O)N1CCOC(=S)Nc1ccc(F)cc1 | 100 | > 100 | >1000 | 4.42 | 7.00 | – | – | – | – | – | –
CC(CN1C(=O)c2ccccc2C1=O)O/C(S)=N/c1ccc(Cl)cc1 (stereo not drawn) | – | > 100 | >58.8 | – | 5.77 | – | – | – | – | – | –
CC(CO/C(S)=N\c1ccc([N+](=O)[O-])cc1)NC(=O)c1ccccc1C(=O)O (stereo not drawn) | – | > 100 | >7.7 | – | 4.89 | – | – | – | – | – | –
Cc1ccc(/N=C(\S)OC(C)CN2C(=O)c3ccccc3C2=O)cc1 (stereo not drawn) | – | > 100 | >2.1 | – | 4.32 | – | – | – | – | – | –
Cc1ccc(NC(=S)OCCN2C(=O)c3ccccc3C2=O)cc1 | 15 | > 100 | >5000 | – | 7.70 | – | – | – | – | – | 5.74
CC(COC(=S)Nc1ccc(Cl)cc1)N1C(=O)c2ccccc2C1=O (stereo not drawn) | – | 44 | 880 | – | 7.30 | – | – | – | – | – | –
Cc1ccc(/N=C(/S)OC(C)CNC(=O)c2ccccc2C(=O)O)cc1 (stereo not drawn) | – | > 100 | >2.4 | – | 4.39 | – | – | – | – | – | –
O=C(Nc1ccc([N+](=O)[O-])cc1)OCCN1C(=O)c2ccccc2C1=O | – | > 100 | >200 | – | 6.30 | – | – | – | – | – | –
CC(CN1C(=O)c2ccccc2C1=O)O/C(S)=N/c1ccc(Br)cc1 (stereo not drawn) | – | > 100 | >43.5 | – | 5.64 | – | – | – | – | – | –
N#Cc1ccc(NC(=S)OCCN2C(=O)c3ccccc3C2=O)cc1 | 100 | > 100 | >1429 | 5.23 | 7.15 | – | – | – | – | – | –
O=C1C2CC=CCC2C(=O)N1CCOC(=S)Nc1ccc(Br)cc1 (stereo not drawn) | – | > 100 | >43 | – | 5.64 | – | – | – | – | – | –
O=C1C2C3C=CC(C3)C2C(=O)N1CCOC(=S)Nc1ccc(Cl)cc1 (stereo not drawn) | – | > 100 | >1.5 | – | 4.17 | – | – | – | – | – | –
CC(CO/C(S)=N/c1ccc([N+](=O)[O-])cc1)N1C(=O)c2ccccc2C1=O (stereo not drawn) | – | > 100 | >167 | – | 6.22 | – | – | – | – | – | –
O=C1C2CC=CCC2C(=O)N1CCOC(=S)Nc1ccc(Cl)cc1 (stereo not drawn) | – | > 100 | >10.6 | – | 5.03 | – | – | – | – | – | –
Cc1ccc2c(c1)C(=O)N(CCOC(=S)Nc1ccc(Cl)cc1)C2=O | – | > 100 | >4000 | – | 7.60 | – | – | – | – | – | –
Cc1cccc2c1C(=O)N(CCO/C(S)=N/c1ccc([N+](=O)[O-])cc1)C2=O | – | 71 | 1014 | – | 7.15 | – | – | – | – | – | –
O=C1c2ccccc2C(=O)N1CCOC(=S)Nc1ccc([N+](=O)[O-])cc1 | 30 | 65 | 1625 | 5.22 | 7.40 | – | – | – | – | – | –
Cl.S=C(NCCc1ccccn1)Nc1ccc(Br)cn1 [TROVIRDINE HYDROCHLORIDE] | 15 | 60 | 3000 | 5.92 | 7.70 | – | 5.99 | < 4.70 | 4.82 | < 4.70 | –
